From ChEMBL document CHEMBL4765245 (Eur J Med Chem, 2020)

Columns and labels:
[1] = test system: HeLa; assay: (§1) Cytotoxicity against human HeLa cells assessed as reduction in cell viability incubated for 72 hrs measured by crystal violet based micro plate reader method; conditions: hela, 72 h
Summary of the method: (§2)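 Two-day-old confluent HeLa Ohio monolayers exposed to half-log dilutions (100 μM downward) in 2% FCS medium for 72 h at 37 °C, 5% CO2. Cells fixed and stained with crystal violet/formalin, dye eluted with acidified citrate-ethanol, OD read at 550/630 nm. Viability expressed relative to six mock-treated controls; CC50 is the mean of at least 3 tests.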

[2] = test system: Coxsackievirus B3; assay: Antiviral activity against Coxsackievirus B3 Nancy infected in human HeLa cell line assessed as inhibition of virus-induced cytopathic effect measured after 48 hrs by crystal violet uptake assay; format: functional, organism-based
Summary of the method: (§3)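 HeLa Ohio monolayers, 2 days old and confluent, in MEM with 2% FCS. Serial half-log compound dilutions from 100 μM were added just before CVB3 infection. Activity was calculated per Pauwels against six cell and six virus controls; mean IC50 from ≥3 experiments.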

[3] = test system: Coxsackievirus B3; assay: Antiviral activity against wild type Coxsackievirus B3 97927 infected in human HeLa cell line assessed as inhibition of virus-induced cytopathic effect measured after 48 hrs by crystal violet uptake assay; format: functional, organism-based; conditions: read-out: IC50
Summary of the method: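 Coxsackievirus B3 infection of 2-day-old HeLa Ohio monolayers in 2% FCS medium. Half-log dilutions from 100 μM added just before infection; guanidine hydrochloride served as positive control. Antiviral activity calculated per Pauwels; IC50 is the mean of at least 3 separate tests.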

[4] = test system: Coxsackievirus B3; assay: Antiviral activity against pleconaril-resistant Coxsackievirus B3 97927 11207K/I1092 mutant infected in human HeLa cell line assessed as inhibition of virus-induced cytopathic effect measured after 48 hrs by crystal violet uptake assay; format: functional, organism-based; summary of the method: as §3
[5] = test system: Coxsackievirus B3; assay: Antiviral activity against pleconaril-resistant Coxsackievirus B3 97927 11207M/I1092 mutant infected in human HeLa cell line assessed as inhibition of virus-induced cytopathic effect measured after 48 hrs by crystal violet uptake assay; format: functional, organism-based; summary of the method: as §3
[6] = test system: Coxsackievirus B3; assay: Antiviral activity against pleconaril-resistant Coxsackievirus B3 97927 11207T/I1092 mutant infected in human HeLa cell line assessed as inhibition of virus-induced cytopathic effect measured after 48 hrs by crystal violet uptake assay; format: functional, organism-based; summary of the method: as §3
[7] = test system: rhinovirus A2; assay: Antiviral activity against Rhinovirus A2 infected in human HeLa cell line assessed as inhibition of virus-induced cytopathic effect measured after 72 hrs by crystal violet uptake assay; format: functional, organism-based
Summary of the method: (§4)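 HeLa Ohio monolayers, 1 day old, in 2% FCS medium. Compound added as serial half-log dilutions from 100 μM immediately before rhinovirus infection. Activity calculated per Pauwels; IC50 is the mean of at least 3 experiments.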

[8] = test system: rhinovirus B5; assay: Antiviral activity against Rhinovirus B5 infected in human HeLa cell line assessed as inhibition of virus-induced cytopathic effect measured after 72 hrs by crystal violet uptake assay; format: functional, organism-based
Summary of the method: as §4, with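 “infection. CPE read at 72 h by crystal violet staining, elution and OD 550/630 nm, with six cell and six virus controls per plate.” for “infection.”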

[9] = test system: rhinovirus B14; assay: Antiviral activity against Rhinovirus B14 infected in human HeLa cell line assessed as inhibition of virus-induced cytopathic effect measured after 72 hrs by crystal violet uptake assay; format: functional, organism-based; summary of the method: as §4
[10] = Mutagenicity in Escherichia coli PQ37 at 10 mg/ml by SOS-chromotest; format: toxicity
[11] = Genotoxicity in Escherichia coli PQ37 assessed as zone of inhibition at 10 mg/ml measured on day 3 by SOS-chromo0test relative to control; format: toxicity; conditions: 72 h, time 3 day
[12] = Selectivity index, ratio of CC50 for human HeLa cells to IC50 for Coxsackievirus B3 Nancy infected in HeLa cell line assessed as inhibition of virus-induced cytopathic effect; format: toxicity; conditions: read-out: Selectivity Index
Summary of the method: (§5)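 SI calculated as CC50/IC50. Cytotoxicity: 2-day-old confluent HeLa Ohio monolayers were exposed to half-log dilutions from 100 μM in 2% FCS MEM for 72 h at 37 °C, then crystal violet stained, eluted and read at 550/630 nm. Antiviral: compound added just before CVB3 infection of 2-day-old HeLa; CPE scored by crystal violet at 48 h (Pauwels formula). Means from ≥3 tests each.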

[13] = Selectivity index, ratio of CC50 for human HeLa cells to IC50 for Coxsackievirus B3 97927 wild type infected in HeLa cell line assessed as inhibition of virus-induced cytopathic effect; format: toxicity; conditions: read-out: Selectivity Index; summary of the method: as §5
[14] = Selectivity index, ratio of CC50 for human HeLa cells to IC50 for pleconaril-resistant Coxsackievirus B3 97927 11207K/I1092 mutant infected in HeLa cell line assessed as inhibition of virus-induced cytopathic effect; format: toxicity; conditions: read-out: Selectivity Index; summary of the method: as §5
[15] = Selectivity index, ratio of CC50 for human HeLa cells to IC50 for pleconaril-resistant Coxsackievirus B3 97927 11207M/I1092 mutant infected in HeLa cell line assessed as inhibition of virus-induced cytopathic effect; format: toxicity; conditions: read-out: Selectivity Index; summary of the method: as §5
[16] = Selectivity index, ratio of CC50 for human HeLa cells to IC50 for pleconaril-resistant Coxsackievirus B3 97927 11207T/I1092 mutant infected in HeLa cell line assessed as inhibition of virus-induced cytopathic effect; format: toxicity; conditions: read-out: Selectivity Index; summary of the method: as §5
[17] = Selectivity index, ratio of CC50 for human HeLa cells to IC50 for Rhinovirus A2 infected in HeLa cell line assessed as inhibition of virus-induced cytopathic effect; format: toxicity; conditions: read-out: Selectivity Index
[18] = Selectivity index, ratio of CC50 for human HeLa cells to IC50 for Rhinovirus B5 infected in HeLa cell line assessed as inhibition of virus-induced cytopathic effect; format: toxicity; conditions: read-out: Selectivity Index
[19] = Selectivity index, ratio of CC50 for human HeLa cells to IC50 for Rhinovirus B14 infected in HeLa cell line assessed as inhibition of virus-induced cytopathic effect; format: toxicity; conditions: read-out: Selectivity Index
[20] = Elimination rate constant in Balb/c mouse at 100 mg/kg, IG measured upto 7 hrs by HPLC-MS method; format: ADME, organism-based; conditions: in vivo, po
Summary of the method: (§6)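 Male BALB/c mice (~20 g), food withheld 1 h before and after dosing; single 100 mg/kg intragastric dose as suspension in 0.5% CMC with one drop Tween-80. Blood taken at 0.5, 1, 2, 3, 5, 7 h (3 animals per time point); plasma MeCN-precipitated, HPLC-MS (ESI positive). Non-compartmental analysis: AUC by trapezium with extrapolation; CL = dose/AUC; Vd = CL/kel.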

[21] = AUC (0 to infinity) in Balb/c mouse at 100 mg/kg, IG measured upto 7 hrs by HPLC-MS method; format: ADME, organism-based; parameters: route […], dose 100 mg/kg, time <=7; conditions: in vivo, po; summary of the method: as §6
[22] = Clearance in Balb/c mouse at 100 mg/kg, IG measured upto 7 hrs by HPLC-MS method; format: ADME, organism-based; conditions: in vivo, po; summary of the method: as §6
[23] = Volume of distribution in Balb/c mouse at 100 mg/kg, IG measured upto 7 hrs by HPLC-MS method; format: ADME, organism-based; conditions: in vivo, po; summary of the method: as §6
[24] = as §1; conditions: HeLa cells; summary of the method: as §2
[25] = Enterovirus B, Nancy, HeLa, 48 h, read-out: IC50
[26] = Enterovirus B, 97927, HeLa, 48 h
[27] = Rhinovirus A, HeLa, 72 h, read-out: IC50
[28] = Rhinovirus B, HeLa, 72 h, read-out: IC50

Row | Compound | CC50 [1] | IC50 [2, 25] | IC50 [3, 26] | IC50 ([4]; read-out: IC50) | IC50 [5] | IC50 ([6]; read-out: IC50) | IC50 [7, 27] | IC50 [9, 28] | Activity [10] | inhibition zone (IZ) [11] | IC50 [8] | IC50 [4] | further results
1 | CN(C)C(=O)c1cc(CCCOc2ccc(-c3noc(C(F)(F)F)n3)cc2[N+](=O)[O-])on1 | 22.5 µM | 1.66 µM | 0.003 µM | 6.46 µM | 0.001 µM | 0.03 µM | 0.67 µM | 0.28 µM | Non-Toxic | 0 mm | – | – | IC50 [8, 28]: 7.63 µM
2 | Cc1cc(-c2noc(C(F)(F)F)n2)cc(C)c1OCCCc1cc(C(=O)N(C)C)no1 | 13.2 µM | – | 0.02 µM | 6.33 µM | 0.03 µM | 1.01 µM | 0.12 µM | 0.12 µM | Non-Toxic | 0 mm | – | – | –
3 | CN(C)C(=O)c1cc(CCCOc2ccc(-c3noc(C(F)(F)F)n3)cc2C(F)(F)F)on1 | 19.2 µM | 2.24 µM | – | 7.18 µM | 0.16 µM | 0.54 µM | 0.32 µM | 6.76 µM | Non-Toxic | 0 mm | Not Active | – | IC50 [3]: 0.16 µM
4 | CNC(=O)c1cc(CCCOc2c(C)cc(-c3noc(C(F)(F)F)n3)cc2C)on1 | > 100 µM | – | 0.06 µM | – | 0.37 µM | – | 0.2 µM | 0.02 µM | Non-Toxic | 0 mm | – | Not Active | IC50 [6]: Not Active
5 | Cc1cc(-c2noc(C(F)(F)F)n2)ccc1OCCCc1cc(C(=O)N(C)C)no1 | 13.4 µM | 2.76 µM | 0.02 µM | 4.79 µM | 0.01 µM | 0.01 µM | 0.86 µM | 0.09 µM | Non-Toxic | 0 mm | – | – | IC50 [8, 28]: 5.25 µM; selectivity ratio [12]: 4.9; selectivity ratio [13]: 669; selectivity ratio [14]: 2.8; selectivity ratio [15]: 1340; selectivity ratio [16]: 1340; selectivity ratio [17]: 15.6; selectivity ratio [18]: 2.6; selectivity ratio [19]: 149; Kel [20]: 0.4373 h⁻¹; AUC [21]: 3015.5 ng·h/mL; clearance [22]: 0.66 L/h; Vd [23]: 1.52 L
6 | CCOC(=O)c1cc(CCCOc2ccc(-c3noc(C(F)(F)F)n3)cn2)on1 | – | – | 10.3 µM | – | – | – | – | 1.99 µM | – | – | Not Active | – | CC50 at 72 h [24]: > 100 µM; IC50 [2]: Not Active; IC50 [7]: Not Active
7 | CNC(=O)c1cc(CCCOc2ccc(-c3noc(C(F)(F)F)n3)cc2C(F)(F)F)on1 | > 100 µM | 14.1 µM | 0.02 µM | – | 0.06 µM | 1.04 µM | 0.96 µM | – | – | – | Not Active | Not Active | IC50 [9]: Not Active
8 | CCOC(=O)c1cc(CCCOc2ccc(-c3noc(C(F)(F)F)n3)cc2C)on1 | 35.1 µM | 19 µM | 0.062 µM | – | 0.61 µM | 1.23 µM | – | 0.52 µM | – | – | Not Active | Not Active | IC50 [7]: Not Active
